From ChEMBL document CHEMBL2331481, “Chemotherapy of leishmaniasis part X: synthesis and bioevaluation of novel terpenyl heterocycles” (Bioorg Med Chem Lett, 2013)

Test system: Leishmania donovani
Experiment: Antileishmanial activity against Leishmania donovani amastigote infected in mouse J774A.1 cells after 72 hrs by luciferase reporter gene assay
Type: functional, organism-based
Settings: J774.A1, 72 h
Method in brief: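 Macrophages seeded at 4×10^4 cells/well in RPMI-1640 + 10% FCS, 37 °C CO2, 24 h; then infected with stationary-phase luciferase-expressing promastigotes (4×10^5/well), which transform to amastigotes. Compounds at 2-fold dilutions, 7 points from 40 µM, 72 h. Read-out: luminescence after Steady Glo in PBS. IC50 by nonlinear regression of concentration-response, four-parameter Hill equation.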

| SMILES | IC50 [µM] |
| --- | --- |
| CC1=C(/C=C/C2=NN(c3ccccc3)C(c3ccc(Cl)cc3)C2)C(C)(C)CCC1 (stereo not drawn) | > 20 |
| CC1=C(/C=C/C2=NN(c3ccccc3)C(c3cccc(Cl)c3)C2)C(C)(C)CCC1 (stereo not drawn) | > 40 |
| CC1=C(/C=C/C2=NN(c3ccccc3)C(c3ccc(F)cc3)C2)C(C)(C)CCC1 (stereo not drawn) | > 40 |
| CC1=C(/C=C/C2=NN(c3ccccc3)C(c3ccc(OCc4ccccc4)cc3)C2)C(C)(C)CCC1 (stereo not drawn) | > 40 |
| CC1=CCCC(C)(C)C1/C=C/C1=NN(c2ccccc2)C(c2ccccc2[N+](=O)[O-])C1 (stereo not drawn) | > 20 |
| CC1=CCCC(C)(C)C1/C=C/C1=NN(c2ccccc2)C(c2ccc([N+](=O)[O-])cc2)C1 (stereo not drawn) | > 40 |
| CC1=CCCC(C)(C)C1/C=C/C1=NN(c2ccccc2)C(c2ccc(F)cc2)C1 (stereo not drawn) | > 40 |
| COc1ccc(C2CC(/C=C/C3C(C)=CCCC3(C)C)=NN2c2ccccc2)cc1OC (stereo not drawn) | > 20 |
| COc1cc(C2CC(/C=C/C3C(C)=CCCC3(C)C)=NN2c2ccccc2)cc(OC)c1OC (stereo not drawn) | > 20 |
| CC1=CCCC(C)(C)C1/C=C/c1cc(-c2ccccc2[N+](=O)[O-])n(-c2ccccc2)n1 (stereo not drawn) | > 40 |
| CC1=CCCC(C)(C)C1/C=C/c1cc(-c2ccc([N+](=O)[O-])cc2)n(-c2ccccc2)n1 (stereo not drawn) | > 40 |
| CC1=CCCC(C)(C)C1/C=C/c1cc(-c2ccc(F)cc2)n(-c2ccccc2)n1 (stereo not drawn) | > 40 |
| COc1ccc(-c2cc(/C=C/C3C(C)=CCCC3(C)C)nn2-c2ccccc2)cc1OC (stereo not drawn) | > 20 |
| COc1cc(-c2cc(/C=C/C3C(C)=CCCC3(C)C)nn2-c2ccccc2)cc(OC)c1OC (stereo not drawn) | > 40 |
| CC1=C(/C=C/C2=NN(c3ccccc3)C(c3ccccc3[N+](=O)[O-])C2)C(C)(C)CCC1 (stereo not drawn) | > 20 |
| CC1=C(/C=C/C2=NN(c3ccccc3)C(c3ccc([N+](=O)[O-])cc3)C2)C(C)(C)CCC1 (stereo not drawn) | > 40 |
| CC1=C(/C=C/C2=NN(c3ccccc3)C(c3cccc([N+](=O)[O-])c3)C2)C(C)(C)CCC1 (stereo not drawn) | 16.9 |
| COc1ccc(C2CC(/C=C/C3=C(C)CCCC3(C)C)=NN2c2ccccc2)cc1OC (stereo not drawn) | 7.49 |
| COc1cc(C2CC(/C=C/C3=C(C)CCCC3(C)C)=NN2c2ccccc2)cc(OC)c1OC (stereo not drawn) | > 20 |
| CC1=C(/C=C/C2=NN(c3ccccc3)C(c3ccccc3Cl)C2)C(C)(C)CCC1 (stereo not drawn) | > 20 |

Test system: not listed separately
Experiment: Selectivity index, ratio of CC50 for human KB cells to IC50 for Leishmania donovani amastigote infected in mouse J774A.1 cells
Type: functional
Settings: not given
Method in brief: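 SI computed as CC50 in KB cells (MTT, 72 h) divided by IC50 against amastigotes in luciferase-reporter infected J774A.1 macrophages (72 h).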

| SMILES | Ratio CC50/IC50 |
| --- | --- |
| CC1=C(/C=C/C2=NN(c3ccccc3)C(c3cccc([N+](=O)[O-])c3)C2)C(C)(C)CCC1 (stereo not drawn) | 16.48 |
| COc1ccc(C2CC(/C=C/C3=C(C)CCCC3(C)C)=NN2c2ccccc2)cc1OC (stereo not drawn) | 29.46 |
| CCCCCCCCCCCCCCCCOP(=O)([O-])OCC[N+](C)(C)C [MILTEFOSINE] | 0.26 |

Test system: not listed separately
Experiment: Cytotoxicity against human KB cells after 72 hrs by MTT assay
Type: cell-based
Settings: not given
Method in brief: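 Exponentially growing cells at 1×10^5/well, 72 h at 37 °C, humidified CO2, with compounds at 3-fold dilutions, 7 points from 400 µM. Compounds dissolved in DMSO, diluted in complete medium. DMSO vehicle wells; podophyllotoxin reference. MTT (5 mg/ml in PBS) 2 h at 37 °C, formazan dissolved in DMSO, absorbance 544 nm. CC50 is the concentration giving 50% viability loss versus medium-only cells, estimated per Huber and Koella.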

| SMILES | CC50 at 72 h [µM] |
| --- | --- |
| CC1=C(/C=C/C2=NN(c3ccccc3)C(c3cccc([N+](=O)[O-])c3)C2)C(C)(C)CCC1 (stereo not drawn) | 279 |
| COc1ccc(C2CC(/C=C/C3=C(C)CCCC3(C)C)=NN2c2ccccc2)cc1OC (stereo not drawn) | 221 |

Test system: Leishmania donovani
Experiment: Leishmanicidal activity against Leishmania donovani MHOM/IN/80/Dd8 infected in golden hamster at 50 mg/kg, ip for 5 consecutive days measured on day 7 of last drug administration by Giemsa staining method
Type: functional
Settings: MHOM/IN/80/Dd8, ip, 168 h, route intraperitoneal
Method in brief: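 Inbred hamsters of either sex, 40-45 g, infected intracardially with 1×10^7 amastigotes; infection establishes in 15-20 days. Only animals with +1 infection (5-15 amastigotes/100 spleen nuclei) on pre-treatment spleen biopsy were used, randomized by parasite burden, 5-6 per group. i.p. dosing began 2 days after biopsy. Giemsa amastigote counts; PI = 100 − [ANAT×100/(INAT×TIUC)].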

| SMILES | inhibition in vivo at 50 mg/kg [%] |
| --- | --- |
| CC1=C(/C=C/C2=NN(c3ccccc3)C(c3cccc([N+](=O)[O-])c3)C2)C(C)(C)CCC1 (stereo not drawn) | 7.13 |
| COc1ccc(C2CC(/C=C/C3=C(C)CCCC3(C)C)=NN2c2ccccc2)cc1OC (stereo not drawn) | 80.8 |
| CCCCCCCCCCCCCCCCOP(=O)([O-])OCC[N+](C)(C)C [MILTEFOSINE] | 95.3 |
